Data: ChEMBL document CHEMBL1124309, “Toward the synthesis of isozyme-specific enzyme inhibitors. Potent inhibitors of rat methionine adenosyltransferases. Effect of one-atom elongation of the ribose-P alpha bridge in two covalent adducts of L-methionine and beta,gamma-imido-ATP” (J Med Chem, 1988)

Tests used:
[1] = molecular target: T1, S-adenosylmethionine synthetase (MAT 1 and MAT 2) (Rattus norvegicus, UniProt P13444+P18298); assay: Inhibition constant of ATP varied compound was measured on M-2 variate methionine adenosyltransferase in rat kidney
Procedure, shortened: (§1)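 Rat M-2 enzyme; MgATP varied at six to eight levels, (0.5-4.0)×KM, with L-[methyl-14C]methionine fixed at 60 μM; two inhibitor levels plus no-inhibitor control. 10 min, 37 °C, pH 8.2 Tris/KCl/MgCl2/DTT buffer, duplicates. Acid-stopped; product on phosphocellulose discs counted by scintillation; no-ATP blanks. Ki from slope/intercept replots of double-reciprocal plots.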

[2] = molecular target: T1, S-adenosylmethionine synthetase (MAT 1 and MAT 2); assay: Inhibition constant of ATP varied compound was measured on MT variant methionine adenosyltransferase in rat ascitic hepatoma cells; assay type: cell-based
Procedure, shortened: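 M-T variant; MgATP varied at six to eight levels, (0.5-4.0)×KM, with L-[methyl-14C]methionine fixed at 120 μM; two inhibitor levels plus uninhibited control. Duplicate 10-min incubations at 37 °C in pH 8.2 Tris/KCl/MgCl2/DTT. Stopped with HClO4-methionine; labelled product bound to phosphocellulose discs, scintillation counted; no-ATP blanks. Ki by replotting double-reciprocal slopes/intercepts.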

[3] = molecular target: T1, S-adenosylmethionine synthetase (MAT 1 and MAT 2); assay: Inhibition constant of Met varied compound was measured on M-2 variant methionine adenosyltransferase in rat kidney
Procedure, shortened: (§2)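 L-[methyl-14C]methionine varied at six to eight levels, (0.5-4.0)×KM, with MgATP fixed at 2 mM for both M-2 and M-T; two inhibitor levels plus control. Incubations run in duplicate for 10 min at 37 °C, pH 8.2 Tris buffer with KCl, MgCl2 and DTT. Product on phosphocellulose discs counted by scintillation; no-ATP blanks. Ki from replots of double-reciprocal slopes/intercepts.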

[4] = molecular target: T1, S-adenosylmethionine synthetase (MAT 1 and MAT 2); assay: Inhibition constant of Met varied compound was measured on MT variant methionine adenosyltransferase in rat ascitic hepatoma cells; assay type: cell-based; procedure, shortened: as §2
[5] = molecular target: T1, S-adenosylmethionine synthetase (MAT 1 and MAT 2); assay: Inhibition constant of Met varied compound was measured on M-2 variant Methionine adenosyltransferase in rat kidney; procedure, shortened: as §2
[6] = molecular target: T1, S-adenosylmethionine synthetase (MAT 1 and MAT 2); assay: Inhibition constant of ATP varied compound was measured on M-2 variate Methionine adenosyltransferase in rat kidney; procedure, shortened: as §1

Row | Ki [1] | Ki [2] | Ki [3] | Ki [4] | Ki [5] | Ki [6] | SMILES
1 | 440 nM | 810 nM | 2100 nM | 1500 nM | – | – | Nc1ncnc2c1ncn2[C@@H]1O[C@H](C(CCOP(=O)(O)OP(=O)(O)NP(=O)(O)O)SCCC(N)C(=O)O)[C@@H](O)[C@H]1O (stereo partly specified)
2 | 360 nM | 270 nM | 3000 nM | 2300 nM | – | – | Nc1ncnc2c1ncn2[C@@H]1O[C@H]([C@@H](CNP(=O)(O)OP(=O)(O)OP(=O)(O)O)SCCC(N)C(=O)O)[C@@H](O)[C@H]1O (stereo partly specified)
3 | – | 210 nM | – | 670 nM | 650 nM | 130 nM | Nc1ncnc2c1ncn2[C@@H]1O[C@H]([C@H](CSCCC(N)C(=O)O)OP(=O)(O)OP(=O)(O)NP(=O)(O)O)[C@@H](O)[C@H]1O (stereo partly specified)
4 | 390 nM | 630 nM | 2200 nM | 2700 nM | – | – | Nc1ncnc2c1ncn2[C@@H]1O[C@H](CC(CSCC[C@H](N)C(=O)O)OP(=O)(O)OP(=O)(O)NP(=O)(O)O)[C@@H](O)[C@H]1O (stereo partly specified)
